ChEMBL document CHEMBL2203168, “Amine linked flavonoid dimers as modulators for P-glycoprotein-based multidrug resistance: structure-activity relationship and mechanism of modulation” (J Med Chem, 2012)
In brackets after ≈: the same amount, converted by molar mass.

Tests used:
[1] = molecular target: T1, ATP-dependent translocase ABCB1 (Homo sapiens, UniProt P08183); assay: Competitive inhibition of P-gp overexpressed in human MDA435/LCC6MDR cells assessed as accumulation of doxorubicin by Dixon plot analysis; format: cell-based
T1 sequence (P08183 whole entry): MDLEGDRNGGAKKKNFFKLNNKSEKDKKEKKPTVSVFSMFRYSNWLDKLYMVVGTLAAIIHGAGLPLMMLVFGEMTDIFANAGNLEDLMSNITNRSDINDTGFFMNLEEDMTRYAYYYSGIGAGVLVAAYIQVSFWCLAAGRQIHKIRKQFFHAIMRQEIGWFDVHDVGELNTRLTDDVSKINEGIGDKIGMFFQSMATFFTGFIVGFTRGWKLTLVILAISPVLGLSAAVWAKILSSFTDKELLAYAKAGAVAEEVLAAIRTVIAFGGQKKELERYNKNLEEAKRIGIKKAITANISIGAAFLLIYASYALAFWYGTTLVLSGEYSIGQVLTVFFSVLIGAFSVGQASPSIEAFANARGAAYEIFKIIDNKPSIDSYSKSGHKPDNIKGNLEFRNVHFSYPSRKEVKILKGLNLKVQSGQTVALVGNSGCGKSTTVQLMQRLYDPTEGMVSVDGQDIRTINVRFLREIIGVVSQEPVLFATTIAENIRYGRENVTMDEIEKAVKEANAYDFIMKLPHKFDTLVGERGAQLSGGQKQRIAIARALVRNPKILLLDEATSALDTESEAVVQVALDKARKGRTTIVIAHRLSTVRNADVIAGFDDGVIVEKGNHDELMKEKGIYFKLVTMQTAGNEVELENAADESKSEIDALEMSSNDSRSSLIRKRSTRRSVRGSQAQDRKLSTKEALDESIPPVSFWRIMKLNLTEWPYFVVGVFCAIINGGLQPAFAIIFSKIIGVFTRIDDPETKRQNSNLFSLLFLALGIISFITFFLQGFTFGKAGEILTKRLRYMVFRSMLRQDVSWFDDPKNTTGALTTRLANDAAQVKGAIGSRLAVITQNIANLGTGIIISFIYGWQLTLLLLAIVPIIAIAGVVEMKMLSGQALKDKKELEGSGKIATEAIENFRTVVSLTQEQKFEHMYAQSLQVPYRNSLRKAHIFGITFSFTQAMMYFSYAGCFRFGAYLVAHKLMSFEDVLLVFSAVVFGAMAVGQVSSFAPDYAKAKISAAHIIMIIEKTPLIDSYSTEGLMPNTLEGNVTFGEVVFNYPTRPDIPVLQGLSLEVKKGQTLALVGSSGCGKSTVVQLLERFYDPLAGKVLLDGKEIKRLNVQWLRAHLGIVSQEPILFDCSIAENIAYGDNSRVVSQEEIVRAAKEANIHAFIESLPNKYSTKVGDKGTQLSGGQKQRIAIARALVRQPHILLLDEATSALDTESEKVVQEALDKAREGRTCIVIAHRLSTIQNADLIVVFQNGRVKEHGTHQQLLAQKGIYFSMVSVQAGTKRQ

[2] = Reversal of P-gp-mediated vinblastin-resistance in human LCC6MDR cells after 5 days by MTS assay; format: cell-based; conditions: 120 h
[3] = Reversal of P-gp-mediated vincristine-resistance in human LCC6MDR cells after 5 days by MTS assay; format: cell-based; conditions: 120 h
[4] = molecular target: T2, Broad substrate specificity ATP-binding cassette transporter ABCG2 (Homo sapiens, UniProt Q9UNQ0); assay: Inhibition of BCRP-mediated topotecan resistance in human HEK293/R2 cells assessed as fold decrease in topotecan IC50 for cytotoxic activity at 0.5 uM after 5 days by MTS assay relative to parental cell; format: cell-based; conditions: hek293/r2, 120 h
T2 sequence (Q9UNQ0 whole entry): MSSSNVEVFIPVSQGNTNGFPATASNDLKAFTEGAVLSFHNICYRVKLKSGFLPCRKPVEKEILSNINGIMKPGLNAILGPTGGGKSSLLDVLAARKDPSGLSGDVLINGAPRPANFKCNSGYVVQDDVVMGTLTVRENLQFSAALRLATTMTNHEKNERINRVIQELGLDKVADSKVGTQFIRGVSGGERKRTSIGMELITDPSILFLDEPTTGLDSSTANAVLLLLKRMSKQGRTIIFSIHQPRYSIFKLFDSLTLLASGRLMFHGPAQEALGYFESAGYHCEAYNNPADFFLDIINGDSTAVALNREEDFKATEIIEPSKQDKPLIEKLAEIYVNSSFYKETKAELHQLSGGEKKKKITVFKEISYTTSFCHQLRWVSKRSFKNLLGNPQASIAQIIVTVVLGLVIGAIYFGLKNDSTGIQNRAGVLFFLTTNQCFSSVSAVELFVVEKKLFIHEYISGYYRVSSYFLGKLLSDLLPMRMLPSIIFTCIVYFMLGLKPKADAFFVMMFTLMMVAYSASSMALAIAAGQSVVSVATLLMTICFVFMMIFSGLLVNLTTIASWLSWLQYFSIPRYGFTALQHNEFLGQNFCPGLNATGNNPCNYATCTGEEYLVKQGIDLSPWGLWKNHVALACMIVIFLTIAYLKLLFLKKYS
In short: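 Viability read by MTS. Topotecan IC50 taken from dose-response curves. Fold change = IC50 without modulator / IC50 with modulator. Parental HEK293/pcDNA3.1 tested for reference. N = 2−4 independent experiments, mean ± SEM.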

[5] = Therapeutic index, ratio of IC50 for L929 cells to EC50 for reversing paclitaxel resistance in human MDA435/LCC6MDR cells; format: cell-based; conditions: L929 cells (IC50) and MDA435/LCC6MDR cells (EC50)
[6] = molecular target: T1, ATP-dependent translocase ABCB1; assay: Inhibition of P-gp overexpressed in human MDA435/LCC6MDR cells assessed as accumulation of doxorubicin after 150 mins by fluorescence spectrophotometric analysis; format: cell-based; conditions: 2.5 h
In short: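 1 × 10⁶ LCC6MDR or LCC6 cells incubated with 20 μM DOX and graded modulator for 150 min at 37 °C, with 0.4% DMSO as negative control. Cells washed and lysed in 0.75 M HCl, 0.2% Triton X-100 in isopropanol. DOX fluorescence read at ex 460/em 610 nm. N = 2–5.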

MDR = assay: Cytotoxicity against human MDA435/LCC6MDR cells expressing MDR after 72 hrs; format: functional, cell-based
In short: (§1)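 Cells seeded at 1 × 10⁴ per well in supplemented DMEM and given graded doses of dimer for 72 h at 37 °C, 5% CO₂. Survival measured and IC50 derived. N = 1–3 independent experiments, mean ± SEM.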

Homo sapiens [7] = organism: Homo sapiens; assay: Inhibition of P-gp-mediated paclitaxel resistance in human LCC6MDR cells assessed as fold decrease in paclitaxel IC50 for cytotoxic activity at 1 uM after 5 days by MTS assay relative to parental cells; format: cell-based
P-gp (ABCB1) = P-gp (ABCB1) (Homo sapiens, UniProt P08183); assay: Increase in human P-gp ATPase activity at 200 uM by luciferase assay relative to basal level; conditions: read-out: FC
Chain of P-gp (ABCB1) (P08183 whole entry): as the sequence (P08183 whole entry) above
In short: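 Human P-gp membrane fraction (about 25 μg) incubated with compound at 200 μM, 0.5% DMSO basal or 100 μM vanadate. Reaction started with 5 mM MgATP, 1 h at 37 °C. Remaining ATP read by luciferase luminescence after 20 min at room temperature. Activity normalized to basal and given as stimulation fold. N = 2.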

[8] = Cytotoxicity against human LCC-6 cells after 72 hrs; format: functional, cell-based; conditions: LCC-6, 72 h; in short: as §1
[9] = Reversal of P-gp-mediated paclitaxel-resistance in human LCC6MDR cells after 5 days by MTS assay; format: cell-based; conditions: 120 h
Homo sapiens [10] = organism: Homo sapiens; assay: Inhibition of P-gp-mediated paclitaxel resistance in human LCC6MDR cells assessed as fold decrease in paclitaxel IC50 for cytotoxic activity at 0.5 uM after 5 days by MTS assay relative to parental cells; format: cell-based
[11] = molecular target: Multidrug resistance-associated protein 1 (Homo sapiens, UniProt P33527); assay: Inhibition of MRP1-mediated doxorubicin resistance in human 2008/MRP1 cells assessed as fold decrease in doxorubicin IC50 for cytotoxic activity at 0.5 uM after 5 days by MTS assay relative to parental cell; format: cell-based; conditions: 2008/mrp1, 120 h
Chain of Multidrug resistance-associated protein 1 (P33527 whole entry): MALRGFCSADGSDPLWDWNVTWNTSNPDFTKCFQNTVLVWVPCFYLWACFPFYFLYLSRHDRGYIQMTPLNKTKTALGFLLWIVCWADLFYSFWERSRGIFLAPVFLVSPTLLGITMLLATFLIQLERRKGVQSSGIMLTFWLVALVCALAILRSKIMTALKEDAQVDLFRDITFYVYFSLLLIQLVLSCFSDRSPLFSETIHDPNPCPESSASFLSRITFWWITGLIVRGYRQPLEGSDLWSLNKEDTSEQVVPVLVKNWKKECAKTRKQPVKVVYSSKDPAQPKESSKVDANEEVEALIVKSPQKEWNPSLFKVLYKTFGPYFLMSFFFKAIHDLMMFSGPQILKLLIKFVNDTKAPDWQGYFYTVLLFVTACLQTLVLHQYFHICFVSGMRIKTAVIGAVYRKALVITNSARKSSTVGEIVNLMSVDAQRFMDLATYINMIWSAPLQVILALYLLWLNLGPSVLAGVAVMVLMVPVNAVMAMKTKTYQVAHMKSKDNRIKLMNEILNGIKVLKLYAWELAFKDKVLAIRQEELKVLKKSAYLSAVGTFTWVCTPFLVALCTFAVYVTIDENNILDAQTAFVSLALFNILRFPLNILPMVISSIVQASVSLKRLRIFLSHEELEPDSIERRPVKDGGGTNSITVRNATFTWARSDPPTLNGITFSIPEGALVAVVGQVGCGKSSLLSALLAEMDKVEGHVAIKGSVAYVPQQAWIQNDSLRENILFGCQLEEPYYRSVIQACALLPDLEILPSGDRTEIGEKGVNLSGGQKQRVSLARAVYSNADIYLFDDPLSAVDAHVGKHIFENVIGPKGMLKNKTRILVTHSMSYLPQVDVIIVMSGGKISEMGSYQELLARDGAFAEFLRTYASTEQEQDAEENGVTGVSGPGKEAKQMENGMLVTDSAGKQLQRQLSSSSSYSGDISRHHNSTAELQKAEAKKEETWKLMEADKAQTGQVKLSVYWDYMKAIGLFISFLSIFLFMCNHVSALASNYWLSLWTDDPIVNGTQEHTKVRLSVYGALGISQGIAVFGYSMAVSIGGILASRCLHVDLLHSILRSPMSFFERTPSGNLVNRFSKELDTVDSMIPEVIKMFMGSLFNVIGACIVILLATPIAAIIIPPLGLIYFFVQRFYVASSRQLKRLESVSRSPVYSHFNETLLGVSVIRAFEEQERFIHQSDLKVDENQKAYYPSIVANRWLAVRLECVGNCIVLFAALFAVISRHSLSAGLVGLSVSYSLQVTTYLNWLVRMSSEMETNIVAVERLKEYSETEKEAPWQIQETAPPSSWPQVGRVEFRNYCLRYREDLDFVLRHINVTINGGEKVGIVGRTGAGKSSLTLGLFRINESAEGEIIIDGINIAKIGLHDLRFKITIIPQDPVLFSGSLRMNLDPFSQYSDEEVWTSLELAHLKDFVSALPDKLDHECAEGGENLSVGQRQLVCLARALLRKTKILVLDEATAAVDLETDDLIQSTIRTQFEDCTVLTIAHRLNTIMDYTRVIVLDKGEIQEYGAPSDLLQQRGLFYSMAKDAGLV

L929 = assay: Cytotoxicity against mouse L929 cells after 72 hrs; format: cell-based; conditions: L929, 72 h; in short: as §1
Homo sapiens [12] = organism: Homo sapiens; assay: Reduction in P-gp-mediated drug uptake in human MDA435/LCC6MDR cells at 10 uM for 120 mins by HPLC analysis relative to parental cells; format: cell-based
In short: (§2)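 7.5 × 10⁶ LCC6 or LCC6MDR cells in 5 mL DMEM incubated with compound at 10 or 100 μM for 120 min at 37 °C. Cells washed, lysed by freeze–thaw in acetonitrile with 20% formic acid, and processed. Compound quantified by normal-phase HPLC-UV at 315 nm against a chloroform calibration curve of 0.25–25 μg/mL. N = 1–2.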

[13] = molecular target: T1, ATP-dependent translocase ABCB1; assay: Competitive inhibition of P-gp overexpressed in human MDA435/LCC6MDR cells assessed as accumulation of doxorubicin by Lineweaver-Burk plot analysis; format: cell-based
Homo sapiens [14] = organism: Homo sapiens; assay: Reduction in P-gp-mediated drug uptake in human MDA435/LCC6MDR cells at 100 uM for 120 mins by HPLC analysis relative to parental cells; format: cell-based; in short: as §2
[15] = Reversal of P-gp-mediated daunorubicin-resistance in human LCC6MDR cells after 5 days by MTS assay; format: cell-based; conditions: 120 h
[16] = Reversal of P-gp-mediated doxorubicin-resistance in human LCC6MDR cells after 5 days by MTS assay; format: cell-based; conditions: 120 h
[17] = Reversal of P-gp-mediated mitoxantrone-resistance in human LCC6MDR cells after 5 days by MTS assay; format: cell-based; conditions: 120 h

`O=c1cc(-c2ccc(OCCOCCN(CCOCCOc3ccc(-c4cc(=O)c5ccccc5o4)cc3)Cc3ccccc3)cc2)oc2ccccc12` showed a Ki [1] of 0.28 µM, an EC50 [2] of 0.173 µM and an EC50 [3] of 0.179 µM. It also gave a Ratio [4] of 3.8, a selectivity ratio [5] of 574 and an MIC [6] of 0.5 µM (≈ 0.362 µg/mL). The “inhibition (INH)” value [6] was “Dose-dependent effect”, the IC50 (MDR) was over 63 µM and the Ratio (Homo sapiens [7]) was 139. For the same compound, the fold induction at 200 µM (P-gp (ABCB1)) was 2.7, the IC50 [8] was over 75 µM and the EC50 [9] was 0.148 µM. The Ratio (Homo sapiens [10]) was 58.9, the Ratio [11] was 2.1 and the IC50 (L929) was 85 µM. It also gave a fold change (FC) (Homo sapiens [12]) of 1.7, a Ki [13] of 0.34 µM and a fold change (FC) (Homo sapiens [14]) of 2.1. For the same compound, the EC50 [15] was 0.095 µM, the EC50 [16] was 0.131 µM and the EC50 [17] was 0.09 µM.
